Data on 17 compounds can be found in ChEMBL document CHEMBL2151003, “Synthesis and antitumor activity of ring A modified glycyrrhetinic acid derivatives” (Eur J Med Chem, 2011).

The structures appear in SMILES notation.

Holding throughout (assay type): functional, cell-based
Test [1] can be described thus: Cytotoxicity against human 518A2 cells after 96 hrs by SRB assay. An outline of the steps:
(§1)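 Monolayer cultures in RPMI 1640 with 10% heat-inactivated FBS and penicillin/streptomycin, 37 °C, 5% CO2. Exponentially growing cells were seeded, then treated 24 h later with serial dilutions (0–30 µM; DMSO or DMF ≤0.5% final) for 96 h. Cells were fixed with 10% TCA at 4 °C, stained with 0.4% SRB and solubilized in 10 mM Tris base; A570 was read. IC50 came from semi-log dose–response curves, ≥3 independent experiments.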

The next test relates to DLD-1. The experiment in a line: Cytotoxicity against human DLD1 cells after 96 hrs by SRB assay. In a few lines:
as §1

The subject of a further test is A549. In words: Cytotoxicity against human A549 cells after 96 hrs by SRB assay. In a few lines: as §1
A short description of test [2]: Cytotoxicity against human A253 cells after 96 hrs by SRB assay. In a few lines: as §1
The nature of test [3]: Cytotoxicity against human Lipo cells after 96 hrs by SRB assay. An outline of the steps: as §1
In the next test the test system is 8505C. In words: Cytotoxicity against human 8505C cells after 96 hrs by SRB assay. In a few lines:
as §1

For the next test, the system named is MCF7. The experiment in a line: Cytotoxicity against human MCF7 cells after 96 hrs by SRB assay. An outline of the steps: as §1
The next test concerns SW-1736. The experiment in a line: Cytotoxicity against human SW1736 cells after 96 hrs by SRB assay. In a few lines: as §1
Another test relates to A2780. The experiment in a line: Cytotoxicity against human A2780 cells after 96 hrs by SRB assay. An outline of the steps:
as §1

The test system of a further test is HCT-116. The experiment in a line: Cytotoxicity against human HCT116 cells after 96 hrs by SRB assay. An outline of the steps:
as §1

Another test relates to A-431. In words: Cytotoxicity against human A431 cells after 96 hrs by SRB assay. An outline of the steps:
as §1

The test system of the next test is HT-29. In words: Cytotoxicity against human HT-29 cells after 96 hrs by SRB assay. In a few lines: as §1

Turning to `COC(=O)[C@@]1(C)CC[C@]2(C)CC[C@]3(C)C(=CC(=O)[C@@H]4[C@@]5(C)CC[C@H](OS(=O)(=O)c6ccc(C)cc6)C(C)(C)[C@@H]5CC[C@]43C)[C@@H]2C1`, the IC50 (in test [1]; in the test with DLD-1; in the test on A549; in [2]; in test [3]; with 8505C) was over 30 µmol in each case.
On to `COC(=O)[C@@]1(C)CC[C@]2(C)CC[C@]3(C)C(=CC(=O)[C@@H]4[C@@]5(C)CC/C(=N\OC(C)C)C(C)(C)[C@@H]5CC[C@]43C)[C@@H]2C1`, for which the IC50 (in test [1]; in the test with DLD-1; in the test on A549; in [2]; in test [3]; with MCF7) was over 30 µmol in each case. Also, the IC50 in the test on SW-1736, with 8505C and in the test on A2780 was over 30 µmol in each case.
For the compound `COC(=O)[C@@]1(C)CC[C@]2(C)CC[C@]3(C)C(=CC(=O)[C@@H]4[C@@]5(C)CC[C@H](OC(=O)[C@H](CSC(=O)OC(C)(C)C)NC(=O)OC(C)(C)C)C(C)(C)[C@@H]5CC[C@]43C)[C@@H]2C1`, the IC50 (in test [1]; in the test on DLD-1; in the test on A549; in test [2]; in test [3]; in the test with SW-1736) was over 30 µmol each time. The same compound came in with an IC50 in the test with 8505C of over 30 µmol.
Take `COC(=O)[C@@]1(C)CC[C@]2(C)CC[C@]3(C)C(=CC(=O)[C@@H]4[C@@]5(C)CC[C@H](OC(=O)[C@H](CSCc6ccccc6)NC(=O)OC(C)(C)C)C(C)(C)[C@@H]5CC[C@]43C)[C@@H]2C1`: the IC50 (in test [1]; in the test with DLD-1; in the test on A549; in test [2]; in test [3]; with SW-1736) was over 30 µmol each time. Further, the IC50 in the test with 8505C is over 30 µmol.
For the compound `COC(=O)[C@@]1(C)CC[C@]2(C)CC[C@]3(C)C(=CC(=O)[C@@H]4[C@@]5(C)Cc6nccnc6C(C)(C)[C@@H]5CC[C@]43C)[C@@H]2C1`, the IC50 (in test [1]; in the test with DLD-1; in the test on A549; in [2]; in test [3]; with MCF7) was over 30 µmol throughout. For the same compound, the IC50 with SW-1736, in the test on 8505C and with A2780 was over 30 µmol in each case.
In the case of `CCOC(=O)[C@@]1(C)CC[C@]2(C)CC[C@]3(C)C(=CC(=O)[C@@H]4[C@@]5(C)CC=CC(C)(C)[C@@H]5CC[C@]43C)[C@@H]2C1`, the IC50 (in [1]; in the test on HCT-116; in the test with DLD-1; in the test on A549; with A-431; in test [2]) was over 30 µmol throughout. Moreover, the IC50 (in the test on HT-29; in test [3]; with MCF7) was over 30 µmol in each case.
As for `COC(=O)[C@@]1(C)CC[C@]2(C)CC[C@]3(C)C(=CC(=O)[C@@H]4[C@@]5(C)CC[C@H](OC(=O)CCC(=O)O)C(C)(C)[C@@H]5CC[C@]43C)[C@@H]2C1`, the IC50 (in test [1]; in the test on DLD-1; with A549; in test [2]; in test [3]; in the test on 8505C) was over 30 µmol each time.
In the case of `CCOC(=O)[C@@]1(C)CC[C@]2(C)CC[C@]3(C)C(=CC(=O)[C@@H]4[C@@]5(C)CCC(=O)OC(C)(C)[C@@H]5CC[C@]43C)[C@@H]2C1`, the IC50 in [1] was over 30 µmol; in the test on DLD-1 it was over 30 µmol; in the test with A549, over 30 µmol; in [2] it was 28.73 µmol; in test [3], over 30 µmol; in the test with MCF7, 20.58 µmol. Besides, the IC50 in the test with SW-1736 is 12.71 µmol; with 8505C, over 30 µmol; in the test on A2780, 15 µmol.
In the case of `CCOC(=O)[C@@]1(C)CC[C@]2(C)CC[C@]3(C)C(=CC(=O)[C@@H]4[C@@](C)(CCC(=O)O)[C@H](C(C)(C)O)CC[C@]43C)[C@@H]2C1`, the IC50 (in test [1]; with DLD-1; with A549; in test [2]; in test [3]; in the test with MCF7) was over 30 µmol each time. In addition, the IC50 in the test on SW-1736, in the test with 8505C and in the test with A2780 was over 30 µmol throughout.
Consider `COC(=O)[C@@]1(C)CC[C@]2(C)CC[C@]3(C)C(=CC(=O)[C@@H]4[C@@]5(C)CC[C@H](OC(=O)[C@H](CO[Si](C)(C)C(C)(C)C)NC(=O)OC(C)(C)C)C(C)(C)[C@@H]5CC[C@]43C)[C@@H]2C1`, for which the IC50 in test [1] was over 30 µmol; with DLD-1, over 30 µmol; in the test with A549, over 30 µmol; in test [2] it was 28.59 µmol; in test [3], over 30 µmol; in the test with 8505C, over 30 µmol.
`COC(=O)[C@@]1(C)CC[C@]2(C)CC[C@]3(C)C(=CC(=O)[C@@H]4[C@@]5(C)CCC(=O)C(C)(C)[C@@H]5CC[C@]43C)[C@@H]2C1`: the IC50 (in [1]; in the test on DLD-1; with A549; in test [2]; in [3]; in the test on MCF7) was over 30 µmol in each case. The figures for the IC50 in the test with SW-1736, with 8505C and in the test with A2780 were 29.09 µmol, over 30 µmol and over 30 µmol, respectively.
In the case of `CCOC(=O)[C@@]1(C)CC[C@]2(C)CC[C@]3(C)C(=CC(=O)[C@@H]4[C@@]5(C)CC[C@H](OC(=O)CCC(=O)O)C(C)(C)[C@@H]5CC[C@]43C)[C@@H]2C1`, the IC50 is 28.99 µmol in test [1]; over 30 µmol in the test on DLD-1; over 30 µmol with A549; over 30 µmol in test [2]; over 30 µmol in test [3]; over 30 µmol in the test with 8505C.
Consider `CCCCCCCCO/N=C1\CC[C@]2(C)[C@H]3C(=O)C=C4[C@@H]5C[C@@](C)(C(=O)OC)CC[C@]5(C)CC[C@@]4(C)[C@]3(C)CC[C@H]2C1(C)C`, for which the IC50 in test [1] is over 30 µmol; in the test with DLD-1, over 30 µmol; with A549, over 30 µmol; in [2], over 30 µmol; in test [3], over 30 µmol; in the test with MCF7, 26.35 µmol. Further, the IC50 is 17.77 µmol with SW-1736, over 30 µmol in the test on 8505C and 19.73 µmol in the test on A2780.
In the case of `CCOC(=O)[C@@]1(C)CC[C@]2(C)CC[C@]3(C)C(=CC(=O)[C@@H]4[C@@]5(C)CCC(=O)C(C)(C)[C@@H]5CC[C@]43C)[C@@H]2C1`, the IC50 (in [1]; in the test on DLD-1; in the test on A549; in test [2]; in test [3]; in the test with MCF7) was over 30 µmol each time. Further, the IC50 in the test on SW-1736, in the test on 8505C and in the test with A2780 was over 30 µmol in each case.
With `C=C(C)[C@@H]1CC[C@]2(C)[C@H](C(=O)C=C3[C@@H]4C[C@@](C)(C(=O)OCC)CC[C@]4(C)CC[C@]32C)[C@@]1(C)CCC(=O)OCC`, the IC50 in [1] is 9.28 µmol; in the test on DLD-1, over 30 µmol; in the test with A549, over 30 µmol; in [2] it was over 30 µmol; in test [3] it was over 30 µmol; in the test with MCF7 it was 25.42 µmol. Also, the IC50 in the test with SW-1736 is 26.74 µmol; with 8505C, over 30 µmol; with A2780, 5.89 µmol.
Take `CCOC(=O)[C@@]1(C)CC[C@]2(C)CC[C@]3(C)C(=CC(=O)[C@@H]4[C@@]5(C)C[C@H]6O[C@H]6C(C)(C)[C@@H]5CC[C@]43C)[C@@H]2C1`: the IC50 (in test [1]; in the test with HCT-116; in the test with DLD-1; with A549; in the test with A-431; in [2]) was over 30 µmol each time. Also, the IC50 (with HT-29; in test [3]; with MCF7) was over 30 µmol each time.
`C=C(C)[C@@H]1CC[C@]2(C)[C@H](C(=O)C=C3[C@@H]4C[C@@](C)(C(=O)OCC)CC[C@]4(C)CC[C@]32C)[C@@]1(C)CCC(=O)O`: the IC50 (in [1]; in the test on DLD-1; in the test on A549; in test [2]; in test [3]; in the test on MCF7) was over 30 µmol each time. The IC50 in the test on SW-1736, in the test with 8505C and in the test on A2780 was over 30 µmol throughout.
